Experimental data: ChEMBL document CHEMBL2069274, “Novel 3-nitro-1H-1,2,4-triazole-based amides and sulfonamides as potential antitrypanosomal agents” (J Med Chem, 2012)
Values belong to the compound of their own block, whether it stands above or below them. The source made the active and inactive calls. The rule behind the calls is not given here.

Legend:
[1] = system: Trypanosoma brucei rhodesiense; assay: Antitrypanosomal activity against Trypanosoma brucei rhodesiense STIB 900 trypomastigotes; assay type: functional, organism-based
Outline: (§1)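 96-well format screens: bloodstream-form T. b. rhodesiense trypomastigotes, T. cruzi amastigotes within infected L6 rat skeletal myoblasts, axenically grown L. donovani amastigotes, and uninfected L6 cells for cytotoxicity. IC50 (μM) obtained by linear regression from sigmoidal dose–inhibition curves.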

Trypanosoma cruzi [2] = assay: Antitrypanosomal activity against Trypanosoma cruzi Tulahuen C4 amastigotes; assay type: functional, organism-based; outline: as §1
Leishmania donovani = assay: Antileishmanial activity against Leishmania donovani MHOM-ET67/L82 amastigotes; assay type: functional, organism-based; outline: as §1
L6 = assay: Cytotoxicity against rat L6 cells; assay type: cell-based; outline: as §1
Trypanosoma cruzi [3] = assay: Ratio of benznidazole IC50 to compound IC50 for Trypanosoma cruzi Tulahuen C4 amastigotes; assay type: functional
[4] = Selectivity index, ratio of IC50 for rat L6 cells to IC50 for Trypanosoma cruzi Tulahuen C4 amastigotes
[5] = Selectivity index, ratio of IC50 for rat L6 cells to IC50 for Leishmania donovani MHOM-ET67/L82 amastigotes
[6] = Selectivity index, ratio of IC50 for rat L6 cells to IC50 for Trypanosoma brucei rhodesiense STIB900 trypomastigotes
[7] = target: Trypanothione reductase (Trypanosoma brucei brucei) (UniProt P39051); assay: Inhibition of Trypanosoma brucei brucei trypanothione reductase at <100 uM
[8] = system: Trypanosoma brucei brucei; assay: Antitrypanosomal activity against bloodstream form of Trypanosoma brucei brucei Lister 427 clone 221a; assay type: functional, organism-based
Outline: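 Bloodstream-form parasites seeded at 1 × 10^3 per ml in growth medium with a range of compound concentrations; where required, TbNTR expression induced with tetracycline (1 μg/mL). Incubation 3 days at 37 °C, then Alamar blue added for a further 16 h. Cell density read and IC50 determined.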

[9] = system: Trypanosoma brucei brucei; assay: Activity of Trypanosoma brucei brucei recombinant Type I nitroreductase assessed as oxidised NADH level by spectrophotometric analysis
Outline: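 His-tagged recombinant TbNTR, purified, assayed spectrophotometrically at 340 nm with nitrotriazole substrate (100 μM) and NADH (100 μM); activity expressed as nmol NADH oxidized min−1 mg−1 enzyme.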

[10] = system: Trypanosoma brucei brucei; assay: Antitrypanosomal activity against bloodstream form of Trypanosoma brucei brucei Lister 427 clone 221a overexpressing tet-inducible NTR in absence of tetracycline after 3 days; conditions: 72 h
[11] = system: Trypanosoma brucei brucei; assay: Antitrypanosomal activity against bloodstream form of Trypanosoma brucei brucei Lister 427 clone 221a overexpressing tet-inducible NTR in presence of tetracycline after 3 days; conditions: 72 h
[12] = system: Trypanosoma brucei brucei; assay: Selectivity ratio of IC50 for Trypanosoma brucei brucei Lister 427 clone 221a overexpressing tet-inducible NTR in absence of tetracycline to IC50 for Trypanosoma brucei brucei overexpressing tet-inducible NTR in presence of tetracyclin

Sequence of Trypanothione reductase (Trypanosoma brucei brucei) (P39051 whole entry, looked up): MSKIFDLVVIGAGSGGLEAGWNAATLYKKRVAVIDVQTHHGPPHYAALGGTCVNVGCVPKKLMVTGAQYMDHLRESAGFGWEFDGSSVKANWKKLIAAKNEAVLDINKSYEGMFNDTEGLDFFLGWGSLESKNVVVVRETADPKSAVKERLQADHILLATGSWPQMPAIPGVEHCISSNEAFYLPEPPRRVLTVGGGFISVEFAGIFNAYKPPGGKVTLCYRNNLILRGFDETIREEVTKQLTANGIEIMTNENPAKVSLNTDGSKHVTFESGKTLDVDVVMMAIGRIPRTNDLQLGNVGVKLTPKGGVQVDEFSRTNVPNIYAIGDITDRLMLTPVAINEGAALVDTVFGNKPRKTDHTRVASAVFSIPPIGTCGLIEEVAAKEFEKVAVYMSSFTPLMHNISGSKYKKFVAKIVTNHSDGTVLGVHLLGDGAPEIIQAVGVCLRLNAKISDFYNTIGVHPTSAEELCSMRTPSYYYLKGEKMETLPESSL

- IC50 [1]: 11.5 µM
- IC50 (Trypanosoma cruzi [2]): 1800 nM
- IC50 (Leishmania donovani): 5.91 µM
Compound: Cc1ccc2nc(NC(=O)Cn3cnc([N+](=O)[O-])n3)sc2c1
- IC50 (L6): 170 µM
- Ratio IC50 (Trypanosoma cruzi [3]): 0.9
- selectivity ratio [4]: 94.4
- selectivity ratio [5]: 28.7
- selectivity ratio [6]: 14.8

- IC50 [1]: 0.477 µM
- IC50 (Trypanosoma cruzi [2]): 203 nM
- IC50 (Leishmania donovani): 7.8 µM
Compound: O=[N+]([O-])c1ncn(CCCCNS(=O)(=O)c2ccc(OC(F)(F)F)cc2)n1
- IC50 (L6): 112 µM
- Ratio IC50 (Trypanosoma cruzi [3]): 7.7
- selectivity ratio [4]: 552
- selectivity ratio [5]: 14.4
- selectivity ratio [6]: 235

- IC50 [1]: 27.5 µM
- IC50 (Trypanosoma cruzi [2]): 1660 nM
- IC50 (Leishmania donovani): 15.6 µM
- inhibition [7]: inactive
Compound: O=[N+]([O-])c1nccn1CCCNS(=O)(=O)c1ccc(C(F)(F)F)cc1
- IC50 (L6): 176 µM
- Ratio IC50 (Trypanosoma cruzi [3]): 0.9
- selectivity ratio [4]: 106

Compound: O=C(NCCCn1cnc([N+](=O)[O-])n1)c1ccc2ccccc2n1
- IC50 [1]: 3.22 µM
- IC50 (Trypanosoma cruzi [2]): 138 nM
- IC50 (Leishmania donovani): 19.9 µM
- IC50 (L6): 218 µM
- IC50 [8]: > 10 µM
- Activity [9]: Active
- inhibition [7]: inactive
- Ratio IC50 (Trypanosoma cruzi [3]): 11.3
- selectivity ratio [4]: 1580

Compound: O=C(NCCCCn1cnc([N+](=O)[O-])n1)c1ccc(C(F)(F)F)cc1
- IC50 [1]: 0.501 µM
- IC50 (Trypanosoma cruzi [2]): 176 nM
- IC50 (Leishmania donovani): 7.93 µM
- IC50 (L6): 104 µM
- IC50 [8]: 0.9 µM
- Activity [9]: Active
- Ratio IC50 (Trypanosoma cruzi [3]): 8.9
- selectivity ratio [4]: 591
- selectivity ratio [6]: 208
- IC50 [10]: 1300 nM
- IC50 [11]: 130 nM
- Ratio IC50 [12]: 10

Compound: Cc1ccc(S(=O)(=O)NCCCn2cnc([N+](=O)[O-])n2)cc1
- IC50 [1]: 2.54 µM
- IC50 (Trypanosoma cruzi [2]): 412 nM
- IC50 (Leishmania donovani): 38.1 µM
- IC50 (L6): > 308 µM
- IC50 [8]: 4 µM
- Ratio IC50 (Trypanosoma cruzi [3]): 3.8
- selectivity ratio [4]: > 747
- selectivity ratio [6]: > 121
- IC50 [10]: 5630 nM
- IC50 [11]: 240 nM
- Ratio IC50 [12]: 23

Compound: O=C(Cn1ccnc1[N+](=O)[O-])NCc1ccccc1 [BENZNIDAZOLE]
- IC50 (Trypanosoma cruzi [2]): 1560 nM
- IC50 [10]: 21800 nM
- IC50 [11]: 2200 nM
- Ratio IC50 [12]: 10

Compound: O=C(Cn1cnc([N+](=O)[O-])n1)NCc1ccc(C(F)(F)F)cc1
- IC50 [1]: 6.47 µM
- IC50 (Trypanosoma cruzi [2]): 970 nM
- IC50 (Leishmania donovani): 10.4 µM
- IC50 (L6): 129 µM
- IC50 [8]: 8.5 µM
- inhibition [7]: inactive
- Ratio IC50 (Trypanosoma cruzi [3]): 1.6
- selectivity ratio [4]: 133

- IC50 [1]: 48.5 µM
- IC50 (Trypanosoma cruzi [2]): 6590 nM
- IC50 (Leishmania donovani): 5.82 µM
Compound: O=C(Cn1cnc([N+](=O)[O-])n1)Nc1nc2ccc(Cl)cc2s1
- IC50 (L6): 163 µM
- Ratio IC50 (Trypanosoma cruzi [3]): 0.2
- selectivity ratio [4]: 24.8
- selectivity ratio [5]: 28
- selectivity ratio [6]: 3.4

Compound: O=C(NCCCn1cnc([N+](=O)[O-])n1)Nc1cc(C(F)(F)F)cc(C(F)(F)F)c1
- IC50 [1]: 6.03 µM
- IC50 (Trypanosoma cruzi [2]): 734 nM
- IC50 (Leishmania donovani): 11.4 µM
- IC50 (L6): 24.2 µM
- IC50 [8]: 1 µM
- Ratio IC50 (Trypanosoma cruzi [3]): 2.1
- selectivity ratio [4]: 33
- selectivity ratio [6]: 4
- IC50 [10]: 810 nM
- IC50 [11]: 180 nM
- Ratio IC50 [12]: 5

Compound: O=C(NCCCCn1cnc([N+](=O)[O-])n1)c1ccc2ccccc2n1
- IC50 [1]: 4 µM
- IC50 (Trypanosoma cruzi [2]): 132 nM
- IC50 (Leishmania donovani): 13.4 µM
- IC50 (L6): 91.5 µM
- IC50 [8]: > 10 µM
- Activity [9]: Active
- Ratio IC50 (Trypanosoma cruzi [3]): 11.8
- selectivity ratio [4]: 691

Compound: O=C(NCCCCn1cnc([N+](=O)[O-])n1)c1ccc(OC(F)(F)F)cc1
- IC50 [1]: 1.39 µM
- IC50 (Trypanosoma cruzi [2]): 113 nM
- IC50 (Leishmania donovani): 13 µM
- IC50 (L6): > 268 µM
- IC50 [8]: 3.6 µM
- inhibition [7]: inactive
- Ratio IC50 (Trypanosoma cruzi [3]): 13.8
- selectivity ratio [4]: > 2380
- selectivity ratio [6]: > 193
- IC50 [10]: 1050 nM
- IC50 [11]: 100 nM
- Ratio IC50 [12]: 11

- IC50 [1]: 34.4 µM
- IC50 (Trypanosoma cruzi [2]): 7880 nM
- IC50 (Leishmania donovani): 4.68 µM
Compound: O=C(Cn1cnc([N+](=O)[O-])n1)Nc1nc2cc(Cl)ccc2o1
- IC50 (L6): 26.3 µM
- Ratio IC50 (Trypanosoma cruzi [3]): 0.2
- selectivity ratio [4]: 3.3
- selectivity ratio [5]: 5.6
- selectivity ratio [6]: < 1

Compound: O=C(NCCn1cnc([N+](=O)[O-])n1)c1ccc(C(F)(F)F)cc1
- IC50 [1]: 3.16 µM
- IC50 (Trypanosoma cruzi [2]): 438 nM
- IC50 (Leishmania donovani): 33.4 µM
- IC50 (L6): > 274 µM
- IC50 [8]: 1.3 µM
- Activity [9]: Active
- inhibition [7]: inactive
- Ratio IC50 (Trypanosoma cruzi [3]): 3.6
- selectivity ratio [4]: > 625
- IC50 [10]: 1260 nM
- IC50 [11]: 90 nM
- Ratio IC50 [12]: 14

Compound: O=[N+]([O-])c1ncn(CCNS(=O)(=O)c2ccc(C(F)(F)F)cc2)n1
- IC50 [1]: 2.79 µM
- IC50 (Trypanosoma cruzi [2]): 803 nM
- IC50 (Leishmania donovani): 32.4 µM
- IC50 (L6): 200 µM
- IC50 [8]: > 10 µM
- Activity [9]: Active
- Ratio IC50 (Trypanosoma cruzi [3]): 1.9
- selectivity ratio [4]: 248

Compound: O=C(NCCCn1cnc([N+](=O)[O-])n1)c1cc(C(F)(F)F)cc(C(F)(F)F)c1
- IC50 [1]: 16.4 µM
- IC50 (Trypanosoma cruzi [2]): 642 nM
- IC50 (Leishmania donovani): 12.3 µM
- IC50 (L6): 187 µM
- IC50 [8]: > 10 µM
- Ratio IC50 (Trypanosoma cruzi [3]): 2.4
- selectivity ratio [4]: 291
- selectivity ratio [6]: 11.4

Compound: O=[N+]([O-])c1ncn(CCCNS(=O)(=O)c2ccc(-c3ccccc3)cc2)n1
- IC50 [1]: 1.05 µM
- IC50 (Trypanosoma cruzi [2]): 28 nM
- IC50 (Leishmania donovani): 7.54 µM
- IC50 (L6): 50 µM
- IC50 [8]: 0.5 µM
- Ratio IC50 (Trypanosoma cruzi [3]): 55.8
- selectivity ratio [4]: 1760
- IC50 [10]: 440 nM
- IC50 [11]: 70 nM
- Ratio IC50 [12]: 6

Compound: O=[N+]([O-])c1ncn(CCCNS(=O)(=O)c2ccc(Cl)s2)n1
- IC50 [1]: 1.99 µM
- IC50 (Trypanosoma cruzi [2]): 438 nM
- IC50 (Leishmania donovani): 33 µM
- IC50 (L6): 244 µM
- IC50 [8]: 2.3 µM
- Ratio IC50 (Trypanosoma cruzi [3]): 3.6
- selectivity ratio [4]: 556
- selectivity ratio [5]: 7.4
- selectivity ratio [6]: 122
- IC50 [10]: 4340 nM
- IC50 [11]: 230 nM
- Ratio IC50 [12]: 19

Compound: CC1CS(=O)(=O)CCN1/N=C/c1ccc([N+](=O)[O-])o1 (centres undefined) [NIFURTIMOX]
- Activity [9]: Active
- Ratio IC50 [12]: 13

Compound: O=C(NCCCn1cnc([N+](=O)[O-])n1)c1ccc(-c2ccccc2)cc1
- IC50 [1]: 0.587 µM
- IC50 (Trypanosoma cruzi [2]): 43 nM
- IC50 (Leishmania donovani): 8.37 µM
- IC50 (L6): 117 µM
- IC50 [8]: 0.3 µM
- Ratio IC50 (Trypanosoma cruzi [3]): 36.3
- selectivity ratio [4]: 2780
- selectivity ratio [6]: 199
- IC50 [10]: 280 nM
- IC50 [11]: 50 nM
- Ratio IC50 [12]: 6

Compound: O=[N+]([O-])c1ncn(CCCNS(=O)(=O)c2ccc(C(F)(F)F)cc2)n1
- IC50 [1]: 0.504 µM
- IC50 (Trypanosoma cruzi [2]): 359 nM
- IC50 (Leishmania donovani): 13.1 µM
- IC50 (L6): 235 µM
- IC50 [8]: 3.4 µM
- Activity [9]: Active
- inhibition [7]: inactive
- Ratio IC50 (Trypanosoma cruzi [3]): 4.4
- selectivity ratio [4]: 656
- selectivity ratio [6]: 467
- IC50 [10]: 7830 nM
- IC50 [11]: 250 nM
- Ratio IC50 [12]: 31

Compound: O=C(Cn1cnc([N+](=O)[O-])n1)NCc1ccccc1
- IC50 [1]: 9.96 µM
- IC50 (Trypanosoma cruzi [2]): 3380 nM
- IC50 (Leishmania donovani): 28.1 µM
- IC50 (L6): 345 µM
- IC50 [8]: > 10 µM
- Activity [9]: Active
- Ratio IC50 (Trypanosoma cruzi [3]): 0.5
- selectivity ratio [4]: 102

Compound: Nc1nc(N)nc(Nc2ccc([As]3SCC(CO)S3)cc2)n1 (centres undefined) [MELARSOPROL]
- IC50 [10]: 3.4 nM
- IC50 [11]: 3.4 nM
- Ratio IC50 [12]: 1

Compound: O=C(Cn1cnc([N+](=O)[O-])n1)N1CCC(Cc2ccccc2)CC1
- IC50 [1]: 3.4 µM
- IC50 (Trypanosoma cruzi [2]): 307 nM
- IC50 (Leishmania donovani): 51.4 µM
- IC50 (L6): 144 µM
- IC50 [8]: > 10 µM
- inhibition [7]: inactive
- Ratio IC50 (Trypanosoma cruzi [3]): 5.1
- selectivity ratio [4]: 468
